{
  "source": "ChEMBL document CHEMBL5674876",
  "about": "“Epigenetic Activation of Pro-angiogenic Signaling Pathways in Human Endothelial Progenitors Increases Vasculogenesis” (Stem Cell Reports, 2017)",
  "key": {"[1]": {"tested_on": "Umbilical cord derived endothelial colony forming cell", "assay": "Activation of WNT pro-angiogenic pathway in human umbilical cord derived endothelial colony forming cells by measuring WNT11 level in presence of panobinostat by qRT-PCR analysis", "assay_type": "cell-based", "details": "filed as activator"}, "[2]": {"tested_on": "HUVEC", "assay": "Effect on pro-angiogenic property in human umbilical cord derived endothelial colony forming cells assessed as increase in KDR level in presence of panobinostat by qRT-PCR analysis", "assay_type": "functional, cell-based"}, "[3]": {"tested_on": "HUVEC", "assay": "Effect on pro-angiogenic property in human umbilical cord derived endothelial colony forming cells assessed as increase in VEGFR2 protein phosphorylation by Western blotting analysis", "assay_type": "functional, cell-based"}, "[4]": {"biological_target": "Histone-lysine N-methyltransferase EZH2 (Homo sapiens) (UniProt Q15910)", "sequence (Q15910 whole entry, looked up)": "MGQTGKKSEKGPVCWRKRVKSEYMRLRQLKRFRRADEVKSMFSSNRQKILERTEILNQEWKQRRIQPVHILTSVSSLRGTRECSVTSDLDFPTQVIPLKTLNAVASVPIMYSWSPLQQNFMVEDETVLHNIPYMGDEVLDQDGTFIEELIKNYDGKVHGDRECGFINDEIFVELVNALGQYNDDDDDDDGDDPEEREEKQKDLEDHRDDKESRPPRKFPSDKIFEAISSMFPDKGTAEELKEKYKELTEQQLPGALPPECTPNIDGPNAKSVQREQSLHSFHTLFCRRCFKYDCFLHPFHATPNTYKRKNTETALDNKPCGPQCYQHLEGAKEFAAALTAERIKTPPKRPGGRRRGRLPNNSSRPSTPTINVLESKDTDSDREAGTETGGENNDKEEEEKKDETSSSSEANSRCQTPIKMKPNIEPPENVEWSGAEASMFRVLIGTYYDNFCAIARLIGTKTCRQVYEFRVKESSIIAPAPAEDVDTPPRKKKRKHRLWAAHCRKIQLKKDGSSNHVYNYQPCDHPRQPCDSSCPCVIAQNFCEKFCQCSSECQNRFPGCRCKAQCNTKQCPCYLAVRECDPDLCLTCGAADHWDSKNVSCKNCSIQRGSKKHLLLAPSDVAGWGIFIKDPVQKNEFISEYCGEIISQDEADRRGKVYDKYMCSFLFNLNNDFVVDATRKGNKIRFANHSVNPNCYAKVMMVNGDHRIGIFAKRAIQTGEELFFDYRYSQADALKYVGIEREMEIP", "assay": "Inhibition of EZH2 in human umbilical cord derived endothelial colony forming cells assessed as decrease in H3K4me3 level at 0.01 to 5 uM measured after 24 to 72 hrs by Western blotting analysis", "assay_type": "cell-based", "details": "Umbilical cord derived endothelial colony forming cell, dose 0.01-5 µM, time 24-72 hrs", "summary_of_the_method": "(§1)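 Human cord-blood ECFC clones, at least three independent, passages 3–6, grown in EGM-2 with 10% FBS. Histone methylation marks were assessed by western blot, with total histone H3 and H4 as loading controls.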"}, "[5]": {"tested_on": "HUVEC", "assay": "Effect on pro-angiogenic property in human umbilical cord derived endothelial colony forming cells assessed as increase in AKT protein phosphorylation by Western blotting analysis", "assay_type": "functional, cell-based"}, "[6]": {"tested_on": "HUVEC", "assay": "Effect on pro-angiogenic property in human umbilical cord derived endothelial colony forming cells assessed as increase in CXCL12 level by qRT-PCR analysis", "assay_type": "functional, cell-based"}, "[7]": {"tested_on": "Umbilical cord derived endothelial colony forming cell", "assay": "Activation of WNT pro-angiogenic pathway in human umbilical cord derived endothelial colony forming cells by measuring MML1 level in presence of panobinostat by qRT-PCR analysis", "assay_type": "cell-based", "details": "filed as activator"}, "[8]": {"biological_target": "Histone acetyltransferase p300 (Homo sapiens) (UniProt Q09472)", "sequence (Q09472 whole entry)": "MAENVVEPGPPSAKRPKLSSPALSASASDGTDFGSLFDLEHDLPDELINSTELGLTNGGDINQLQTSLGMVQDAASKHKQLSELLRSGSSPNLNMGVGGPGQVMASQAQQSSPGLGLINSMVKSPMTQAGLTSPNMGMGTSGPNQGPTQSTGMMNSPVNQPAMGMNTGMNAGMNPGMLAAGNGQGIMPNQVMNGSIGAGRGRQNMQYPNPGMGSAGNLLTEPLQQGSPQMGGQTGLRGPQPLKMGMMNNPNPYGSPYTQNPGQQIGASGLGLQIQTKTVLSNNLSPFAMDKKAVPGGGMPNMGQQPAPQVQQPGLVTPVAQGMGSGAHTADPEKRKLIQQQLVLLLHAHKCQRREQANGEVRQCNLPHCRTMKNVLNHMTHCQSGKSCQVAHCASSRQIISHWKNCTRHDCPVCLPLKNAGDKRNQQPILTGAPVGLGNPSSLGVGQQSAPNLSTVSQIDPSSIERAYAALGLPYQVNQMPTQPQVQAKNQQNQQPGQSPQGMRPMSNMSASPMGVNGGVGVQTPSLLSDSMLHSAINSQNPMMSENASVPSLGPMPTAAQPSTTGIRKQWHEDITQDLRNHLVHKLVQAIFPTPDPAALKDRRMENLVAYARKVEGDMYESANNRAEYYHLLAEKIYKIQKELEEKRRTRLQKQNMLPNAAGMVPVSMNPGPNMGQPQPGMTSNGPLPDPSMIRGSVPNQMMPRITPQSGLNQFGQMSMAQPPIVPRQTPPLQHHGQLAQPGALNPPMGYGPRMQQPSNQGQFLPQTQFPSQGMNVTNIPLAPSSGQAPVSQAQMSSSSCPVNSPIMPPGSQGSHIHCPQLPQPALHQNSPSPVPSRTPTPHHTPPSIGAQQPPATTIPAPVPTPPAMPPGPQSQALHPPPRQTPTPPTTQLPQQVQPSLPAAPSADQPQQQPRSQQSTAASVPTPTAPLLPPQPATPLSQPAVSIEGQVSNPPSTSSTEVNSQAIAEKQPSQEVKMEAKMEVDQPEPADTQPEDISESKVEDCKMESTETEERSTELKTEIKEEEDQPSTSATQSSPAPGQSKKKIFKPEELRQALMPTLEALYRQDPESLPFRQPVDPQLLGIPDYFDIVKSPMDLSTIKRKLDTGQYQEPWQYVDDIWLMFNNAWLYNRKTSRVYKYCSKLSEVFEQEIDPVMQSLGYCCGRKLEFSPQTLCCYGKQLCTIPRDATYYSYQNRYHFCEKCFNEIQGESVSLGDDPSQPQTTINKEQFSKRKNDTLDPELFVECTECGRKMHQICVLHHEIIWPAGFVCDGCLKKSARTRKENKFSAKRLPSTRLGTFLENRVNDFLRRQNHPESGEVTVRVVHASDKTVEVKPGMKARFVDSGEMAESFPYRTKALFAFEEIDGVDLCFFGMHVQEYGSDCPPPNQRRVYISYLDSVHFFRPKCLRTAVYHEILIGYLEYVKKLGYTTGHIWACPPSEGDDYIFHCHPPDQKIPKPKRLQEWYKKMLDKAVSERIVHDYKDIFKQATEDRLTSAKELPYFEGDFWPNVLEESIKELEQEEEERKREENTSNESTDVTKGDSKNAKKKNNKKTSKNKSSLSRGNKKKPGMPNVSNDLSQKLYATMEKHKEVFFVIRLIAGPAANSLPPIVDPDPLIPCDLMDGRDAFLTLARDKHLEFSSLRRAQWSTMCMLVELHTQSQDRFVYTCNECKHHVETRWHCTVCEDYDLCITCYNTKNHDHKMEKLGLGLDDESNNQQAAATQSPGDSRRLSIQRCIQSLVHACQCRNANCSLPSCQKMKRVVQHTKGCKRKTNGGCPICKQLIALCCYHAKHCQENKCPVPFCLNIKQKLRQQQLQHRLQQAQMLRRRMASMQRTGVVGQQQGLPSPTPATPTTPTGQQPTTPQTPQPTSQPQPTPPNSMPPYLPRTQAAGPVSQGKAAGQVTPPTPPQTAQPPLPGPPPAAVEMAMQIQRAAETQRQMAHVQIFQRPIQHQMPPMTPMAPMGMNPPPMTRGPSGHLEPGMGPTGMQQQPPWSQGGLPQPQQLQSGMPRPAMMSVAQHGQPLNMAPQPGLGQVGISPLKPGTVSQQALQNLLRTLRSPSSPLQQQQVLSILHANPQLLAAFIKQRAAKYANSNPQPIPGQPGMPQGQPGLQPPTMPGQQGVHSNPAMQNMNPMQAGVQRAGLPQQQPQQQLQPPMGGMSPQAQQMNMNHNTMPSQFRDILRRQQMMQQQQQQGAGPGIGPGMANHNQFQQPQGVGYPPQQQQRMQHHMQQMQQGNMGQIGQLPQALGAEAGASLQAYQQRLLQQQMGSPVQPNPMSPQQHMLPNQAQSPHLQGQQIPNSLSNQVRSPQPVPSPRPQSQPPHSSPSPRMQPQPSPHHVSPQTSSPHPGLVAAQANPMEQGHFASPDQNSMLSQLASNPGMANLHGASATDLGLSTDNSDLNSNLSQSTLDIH", "assay": "Inhibition of acetyl transferase P300 in human umbilical cord derived endothelial colony forming cells assessed as decrease in protein level by Western blotting analysis", "assay_type": "cell-based", "details": "Umbilical cord derived endothelial colony forming cell", "summary_of_the_method": "(§2)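 Cord-blood ECFCs were treated with an EZH2 inhibitor at 5 μM for 72 hr, then an HDAC inhibitor at 10 nM for 2 hr, or with vehicle. Levels of the epigenetic enzymes were read by western blot, with tubulin as loading control.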"}, "[9]": {"tested_on": "Umbilical cord derived endothelial colony forming cell", "assay": "Activation of WNT pro-angiogenic pathway in human umbilical cord derived endothelial colony forming cells by measuring WNT4 level in presence of panobinostat by qRT-PCR analysis", "assay_type": "cell-based", "details": "filed as activator"}, "[10]": {"tested_on": "Umbilical cord derived endothelial colony forming cell", "assay": "Activation of WNT pro-angiogenic pathway in human umbilical cord derived endothelial colony forming cells by measuring DKK3 level at 5 uM for 72 hrs in presence of panobinostat for 2 hrs by qRT-PCR analysis", "assay_type": "cell-based", "details": "filed as activator"}, "[11]": {"tested_on": "HUVEC", "assay": "Effect on pro-angiogenic property in human umbilical cord derived endothelial colony forming cells assessed as increase in ERK1 protein phosphorylation by Western blotting analysis", "assay_type": "functional, cell-based"}, "[12]": {"tested_on": "HUVEC", "assay": "Effect on pro-angiogenic property in human umbilical cord derived endothelial colony forming cells assessed as formation of capillary network on matrigel", "assay_type": "functional, cell-based", "details": "dose 0.01-5 µM", "summary_of_the_method": "(§3)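 Drug- or vehicle-pretreated ECFCs seeded at 5,000 cells/well on phenol-red-free growth-factor-reduced Matrigel in duplicate; after 24 hr stained with 5 μg/mL calcein 5 min at 37°C, imaged at 2.5×. Total tube length expressed as percentage of vehicle control ±SEM, three independent experiments.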"}, "[13]": {"tested_on": "Umbilical cord derived endothelial colony forming cell", "assay": "Inhibition of H3K27 demethylase UTX in human umbilical cord derived endothelial colony forming cells assessed as decrease in protein level by Western blotting analysis", "assay_type": "cell-based", "summary_of_the_method": "as §2"}, "[14]": {"tested_on": "HUVEC", "assay": "Downregulation of SEMA3A in human umbilical cord derived endothelial colony forming cells by qRT-PCR analysis", "assay_type": "functional, cell-based"}, "[15]": {"biological_target": "Histone deacetylase 1 (Homo sapiens) (UniProt Q13547)", "assay": "Inhibition of deacetylase HDAC1 in human umbilical cord derived endothelial colony forming cells assessed as decrease in protein level by Western blotting analysis", "assay_type": "cell-based", "details": "Umbilical cord derived endothelial colony forming cell", "summary_of_the_method": "as §2"}, "[16]": {"tested_on": "HUVEC", "assay": "Effect on pro-angiogenic property in human umbilical cord derived endothelial colony forming cells assessed as increase in HEY2 level in presence of panobinostat by qRT-PCR analysis", "assay_type": "functional, cell-based"}, "[17]": {"tested_on": "Umbilical cord derived endothelial colony forming cell", "assay": "Activation of WNT pro-angiogenic pathway in human umbilical cord derived endothelial colony forming cells by measuring FZD1 level in presence of panobinostat by qRT-PCR analysis", "assay_type": "cell-based", "details": "filed as activator"}, "[18]": {"biological_target": "Histone-lysine N-methyltransferase EZH2 (Homo sapiens) (UniProt Q15910)", "assay": "Inhibition of EZH2 in human umbilical cord derived endothelial colony forming cells assessed as decrease in H4K20me3 level at 0.01 to 5 uM measured after 24 to 72 hrs by Western blotting analysis", "assay_type": "cell-based", "details": "Umbilical cord derived endothelial colony forming cell, dose 0.01-5 µM, time 24-72 hrs", "summary_of_the_method": "as §1"}, "[19]": {"tested_on": "HUVEC", "assay": "Effect on pro-angiogenic property in human umbilical cord derived endothelial colony forming cells assessed as increase in intracellular CXCR4 protein phosphorylation by Western blotting analysis", "assay_type": "functional, cell-based"}, "[20]": {"tested_on": "Mus musculus", "assay": "In vivo upregulation of pro-angiogneic pathway in athymic nude CD1 hindlimb ischemia mouse model in presence of panobinostat treated for 28 days", "assay_type": "functional, organism-based", "details": "time 28.0 day"}, "[21]": {"tested_on": "HUVEC", "assay": "Effect on pro-angiogenic property in human umbilical cord derived endothelial colony forming cells assessed as formation of capillary network on matrigel at 5 uM for 72 hrs in presence of panobinostat", "assay_type": "functional, cell-based", "summary_of_the_method": "as §3"}, "[22]": {"tested_on": "Umbilical cord derived endothelial colony forming cell", "assay": "Activation of WNT pro-angiogenic pathway in human umbilical cord derived endothelial colony forming cells by measuring FZD7 level in presence of panobinostat by qRT-PCR analysis", "assay_type": "cell-based", "details": "filed as activator"}, "[23]": {"tested_on": "HUVEC", "assay": "Effect on pro-angiogenic property in human umbilical cord derived endothelial colony forming cells assessed as cell migration treated for 72 hrs measured by crystal violet staining analysis based gap closure assay", "assay_type": "functional", "details": "dose 0.1-5 µM"}, "[24]": {"tested_on": "HUVEC", "assay": "Effect on pro-angiogenic property in human umbilical cord derived endothelial colony forming cells assessed as increase in VEGFR2 protein level by Western blotting analysis", "assay_type": "functional, cell-based"}, "[25]": {"biological_target": "DNA (cytosine-5)-methyltransferase 1 (Homo sapiens) (UniProt P26358)", "sequence (P26358 whole entry)": "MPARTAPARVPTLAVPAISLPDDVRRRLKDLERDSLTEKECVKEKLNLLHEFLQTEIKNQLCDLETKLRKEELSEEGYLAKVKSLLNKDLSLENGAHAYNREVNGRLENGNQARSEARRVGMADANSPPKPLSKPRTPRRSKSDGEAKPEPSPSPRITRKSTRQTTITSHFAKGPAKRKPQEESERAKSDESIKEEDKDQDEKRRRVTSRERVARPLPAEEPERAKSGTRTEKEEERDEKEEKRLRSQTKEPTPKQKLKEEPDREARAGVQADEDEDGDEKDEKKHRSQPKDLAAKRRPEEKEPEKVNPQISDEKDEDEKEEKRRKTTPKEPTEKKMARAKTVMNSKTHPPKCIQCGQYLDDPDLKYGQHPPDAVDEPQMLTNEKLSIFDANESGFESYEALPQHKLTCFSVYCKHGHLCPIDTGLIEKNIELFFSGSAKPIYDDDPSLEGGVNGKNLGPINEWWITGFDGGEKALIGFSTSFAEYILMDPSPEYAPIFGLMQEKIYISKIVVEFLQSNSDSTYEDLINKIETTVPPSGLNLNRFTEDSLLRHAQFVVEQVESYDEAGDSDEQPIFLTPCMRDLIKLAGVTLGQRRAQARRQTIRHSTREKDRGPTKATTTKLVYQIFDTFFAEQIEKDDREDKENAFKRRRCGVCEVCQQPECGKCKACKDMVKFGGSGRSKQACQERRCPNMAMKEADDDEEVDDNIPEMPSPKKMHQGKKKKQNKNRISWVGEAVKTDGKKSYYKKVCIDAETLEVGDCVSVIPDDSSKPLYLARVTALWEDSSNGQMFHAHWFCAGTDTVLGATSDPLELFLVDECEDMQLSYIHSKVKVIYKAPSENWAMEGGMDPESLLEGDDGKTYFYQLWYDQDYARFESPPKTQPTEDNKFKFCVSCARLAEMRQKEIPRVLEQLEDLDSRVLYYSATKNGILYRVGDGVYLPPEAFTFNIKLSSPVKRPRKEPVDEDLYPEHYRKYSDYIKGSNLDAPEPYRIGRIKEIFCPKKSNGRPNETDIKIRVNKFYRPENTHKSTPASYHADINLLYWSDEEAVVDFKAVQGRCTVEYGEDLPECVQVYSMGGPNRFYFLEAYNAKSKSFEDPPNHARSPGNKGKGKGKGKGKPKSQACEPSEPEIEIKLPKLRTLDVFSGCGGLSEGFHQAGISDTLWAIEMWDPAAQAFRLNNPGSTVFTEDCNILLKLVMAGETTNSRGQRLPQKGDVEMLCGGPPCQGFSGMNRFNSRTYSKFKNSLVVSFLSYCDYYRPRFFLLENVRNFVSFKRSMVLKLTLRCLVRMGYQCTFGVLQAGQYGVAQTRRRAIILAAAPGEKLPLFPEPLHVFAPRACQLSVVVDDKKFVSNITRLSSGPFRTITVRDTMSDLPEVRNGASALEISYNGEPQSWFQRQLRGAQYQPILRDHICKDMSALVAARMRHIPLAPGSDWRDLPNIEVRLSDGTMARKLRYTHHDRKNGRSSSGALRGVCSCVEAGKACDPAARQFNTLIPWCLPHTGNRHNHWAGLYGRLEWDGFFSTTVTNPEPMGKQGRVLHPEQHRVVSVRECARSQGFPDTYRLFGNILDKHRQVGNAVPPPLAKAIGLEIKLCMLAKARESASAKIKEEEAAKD", "assay": "Inhibition of DNMT1 in human umbilical cord derived endothelial colony forming cells assessed as decrease in protein level by Western blotting analysis", "assay_type": "cell-based", "details": "Umbilical cord derived endothelial colony forming cell"}, "[26]": {"biological_target": "Histone-lysine N-methyltransferase EZH2 (Homo sapiens) (UniProt Q15910)", "assay": "Inhibition of EZH2 in human umbilical cord derived endothelial colony forming cells assessed as decrease in H3K27me2 level at 0.01 to 5 uM by Western blotting analysis", "assay_type": "cell-based", "details": "Umbilical cord derived endothelial colony forming cell, dose 0.01-5 µM, time 24-72 hrs, TDE = time-dependent effect", "summary_of_the_method": "as §1"}, "[27]": {"tested_on": "HUVEC", "assay": "Effect on human umbilical cord derived endothelial colony forming cells assessed as decrease in H3 acetylation level in presence of panobinostat measured after removal of drug"}},
  "note": "Active and inactive are the calls of the source. The calls are words filed in the database; no cut-off is given here.",
  "data": [
    {"compound": "CCCc1cc(C)[nH]c(=O)c1CNC(=O)c1cc(-c2ccnc(N3CCN(C)CC3)c2)cc2c1cnn2C(C)C", "values": [
      {"measurement": "Activity", "setting": "[1]", "result": "Active"},
      {"measurement": "Activity", "setting": "[2]", "result": "Active"},
      {"measurement": "Activity", "setting": "[3]", "result": "Active"},
      {"measurement": "inhibition", "setting": "[4]", "result": "inactive"},
      {"measurement": "Activity", "setting": "[5]", "result": "Active"},
      {"measurement": "Activity", "setting": "[6]", "result": "Active"},
      {"measurement": "Activity", "setting": "[7]", "result": "Active"},
      {"measurement": "inhibition", "setting": "[8]", "result": "inactive"},
      {"measurement": "Activity", "setting": "[9]", "result": "Active"},
      {"measurement": "Activity", "setting": "[10]", "result": "Active"},
      {"measurement": "Activity", "setting": "[11]", "result": "Active"},
      {"measurement": "Activity", "setting": "[12]", "result": "Dose-Dependent Effect"},
      {"measurement": "inhibition", "setting": "[13]", "result": "inactive"},
      {"measurement": "Activity", "setting": "[14]", "result": "Active"},
      {"measurement": "inhibition", "setting": "[15]", "result": "inactive"},
      {"measurement": "Activity", "setting": "[16]", "result": "Active"},
      {"measurement": "Activity", "setting": "[17]", "result": "Active"},
      {"measurement": "inhibition", "setting": "[18]", "result": "inactive"},
      {"measurement": "Activity", "setting": "[19]", "result": "Active"},
      {"measurement": "Activity", "setting": "[20]", "result": "Active"},
      {"measurement": "Activity", "setting": "[21]", "result": "Active"},
      {"measurement": "Activity", "setting": "[22]", "result": "Active"},
      {"measurement": "Activity", "setting": "[23]", "result": "Dose-Dependent Effect"},
      {"measurement": "Activity", "setting": "[24]", "result": "Active"},
      {"measurement": "inhibition", "setting": "[25]", "result": "inactive"},
      {"measurement": "inhibition", "setting": "[26]", "result": "Tde"},
      {"measurement": "Activity", "setting": "[27]", "result": "Active"}
    ]}
  ]
}
